Compound activity: PubChem BioAssay, The Scripps Research Institute Molecular Screening Center
Tn6 DDE FP – inhibitors of Tn6 peptide binding to fibrin DD(E), primary screen, biochemical, fluorescence polarization, human fibrin, Tn6 probe | Fibrinogen beta chain (Homo sapiens), P02675 | Fibrin DD(E) TRITC-Tn6 fluorescence polarization displacement | inhibition, % at 8.3 µM | 370,000 compounds, 0.21% hits;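 active = inhibition above a per-campaign cutoff: mean of compounds within control limits plus 3 SD, cut at about 15% in these data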;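 also: 0% = median of all compound wells on the plate and 100% = blocking peptide control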
ADAM17 inh – ADAM17 inhibitors, primary screen, biochemical, QFRET; AID 720648, 2013; inhibition, % at 6.95 µM; 370,000 compounds, 0.83% hits; recombinant ADAM17, EDANS/DABCYL FRET peptide cleavage;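 active = inhibition above the mean of compounds lying between control limits plus 3 SD, set per campaign, cut at about 8.5% in these data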;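 also: 0% = DMSO-only wells as the low control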
PLC-beta3 inh – human PLC-beta3 inhibitors, primary screen, biochemical, fluorescence | 1-phosphatidylinositol 4,5-bisphosphate phosphodiesterase beta-3 (Homo sapiens), Q01970 | Purified PLC-beta3, fluorogenic substrate | inhibition, % at 12.2 µM | 370,000 compounds, 0.18% hits;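 also: 0% = median of compound wells on plate and 100% = full blocker control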
DDE Tn7 FP inh – inhibitors of Tn7 peptide binding to fibrin DD(E), primary screen, biochemical, fluorescence polarization, human fibrin, Tn7 probe | Fibrinogen beta chain (Homo sapiens), P02675 | FP displacement of FITC-Tn7 peptide from fibrin DD(E); 0% = median of compound wells per plate | inhibition, % at 8.3 µM | 370,000 compounds, 0.13% hits;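 active = inhibition above the mean of compounds falling within the control limits plus 3 SD of them, cut at about 14% in these data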;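 also: 0% = plate median of compound wells and 100% = 10 µM Aha-Tn7 peptide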
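Test system – human fibrin DD(E) · Times – 10 min preincubation, 3 h with tracer, room temperature · Detection – fluorescence polarization of the labelled Tn7 tracer · Measure – percent inhibition normalized to high-control wells · Benchmarks – high control wells with 10 µM unlabelled Aha-Tn7 peptide (full inhibition) · Repeats – singlicate testing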
PLCg1 inh – PLC-gamma1 enzyme inhibitors, primary screen, biochemical, fluorescence, purified enzyme | inhibition, % at 12.2 µM | fluorogenic substrate | 370,000 compounds, 0.84% hits; in the data active = inhibition above about 9.5%
ADAM10 inh – human ADAM10 inhibitors, primary screen, biochemical, QFRET, HTS; AID 720582, 2013; Disintegrin and metalloproteinase domain-containing protein 10 (Homo sapiens), O14672; inhibition, % at 7 µM; recombinant ADAM10, EDANS/DABCYL FRET peptide cleavage, 3 h; 370,000 compounds, 0.62% hits;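 active = inhibition above a per-campaign cutoff equal to the mean of compounds falling between control-based bounds plus 3 SD, cut at about 20% in these data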;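 also: 0% = DMSO wells while the 100% control is not disclosed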
Target sequence (O14672 214-748 limits assumed): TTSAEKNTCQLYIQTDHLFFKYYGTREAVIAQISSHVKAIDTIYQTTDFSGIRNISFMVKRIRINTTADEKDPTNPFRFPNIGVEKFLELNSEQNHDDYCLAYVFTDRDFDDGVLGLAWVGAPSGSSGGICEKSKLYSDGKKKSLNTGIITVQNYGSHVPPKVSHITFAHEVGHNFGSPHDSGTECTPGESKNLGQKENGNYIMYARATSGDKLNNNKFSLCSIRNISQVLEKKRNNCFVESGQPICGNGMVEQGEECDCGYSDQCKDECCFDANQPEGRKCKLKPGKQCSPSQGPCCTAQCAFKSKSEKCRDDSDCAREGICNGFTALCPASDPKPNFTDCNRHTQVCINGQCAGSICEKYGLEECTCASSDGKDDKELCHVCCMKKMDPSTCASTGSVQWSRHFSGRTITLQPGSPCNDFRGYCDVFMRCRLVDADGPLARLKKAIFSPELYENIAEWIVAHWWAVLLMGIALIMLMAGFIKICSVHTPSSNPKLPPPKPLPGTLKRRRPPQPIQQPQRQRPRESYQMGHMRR
PLCgamma1 ctr – PLC-gamma1 enzyme inhibitors, counter-screen for PLC-beta3 inhibitor project, biochemical, fluorescence; 3,300 compounds, 3.1% hits; inhibition, % at 12.3 µM; shares compounds with PLCg1 inh; purified PLC-gamma1, fluorogenic substrate; AID 743258, 2014; in the data active = inhibition above about 9.5%
PLCb3 confirm – PLC-beta3 inhibitor confirmation, biochemical, fluorescence, purified enzyme; 3,300 compounds, 1% hits; shares compounds with PLCg1 inh; inhibition, % at 12.3 µM; fluorogenic substrate fluorescence
Active calls of the source: *; x = not tested or not shown. This is a sample that favours compounds with a hit; in the whole collection about 2.3% have one here. Rule as the data show it, unless noted: active = inhibition above about 11%; inactive = the rest.

SMILES | Tn6 DDE FP | ADAM17 inh | PLC-beta3 inh | DDE Tn7 FP inh | PLCg1 inh | ADAM10 inh | PLCgamma1 ctr | PLCb3 confirm
CCN(CC(=O)Nc1ccc2c(c1)OCCO2)C(=O)COc1cc(C)ccc1Cl | -2 | 0 | 5 | 0 | 12* | -4 | -8 | -2
Cc1cnc(C(=O)OCC(=O)Nc2ccc(Cl)cc2)cn1 | -1 | 4 | 5 | -4 | 12* | 10 | -8 | -4
O=c1c2ccccc2nnn1CSc1ccccc1F | -5 | 2 | 4 | 5 | 0 | -1 | x | x
O=C(O)CC(Cc1ccc(Cl)cc1)C(=O)Nc1cc(Cl)ccc1Cl (centres undefined) | -1 | 2 | 0 | -5 | 12* | 4 | -6 | -6
O=C(O)C1CCCCC1C(=O)Nc1cc(Cl)ccc1Cl (centres undefined) | 3 | -4 | 1 | 1 | 1 | -8 | x | x
O=C(NNC(=S)NC(=O)c1ccccc1Cl)c1cccc([N+](=O)[O-])c1 | -6 | 0 | 0 | 5 | 1 | -6 | x | x
O=C(O)C1CCCCC1C(=O)Nc1cc(C(F)(F)F)ccc1Cl (centres undefined) | 0 | 4 | -4 | 2 | 10.0* | 7 | -3 | -6
Cc1cc(C)cc(C(=O)OCCN(C)C2CN(Cc3cn(Cc4ccc([N+](=O)[O-])cc4)nn3)S(=O)(=O)C2)c1 (centres undefined) | 0 | 0 | 2 | 4 | -1 | -3 | x | x
CC(C)CCN1C(=O)COc2ccccc2C1c1nnnn1-c1ccc2c(c1)OCCO2 (centres undefined) | -6 | -6 | 4 | 6 | -2 | -2 | x | x
COc1ccc(NC(=O)c2cc(S(=O)(=O)NCC3COc4ccccc4O3)ccc2F)cc1 (centres undefined) | -5 | 6 | 4 | 5 | 2 | 12 | x | x
Cc1ccc(OC[C@@H](O)CN2CCC(C(O)(c3ccccc3)c3ccccc3)CC2)cc1 | -6 | 0 | 0 | 2 | -1 | -5 | x | x
O=C1c2c(O)cccc2C(C2OC(CO)[C@@H](O)[C@H](O)[C@H]2O)c2cc(CO)cc(O)c21 (some centres undefined) | -1 | -2 | -11 | -1 | -5 | 1 | x | x
Cc1ccc(C(=O)C2C(c3ccc(-c4ccccc4[N+](=O)[O-])o3)NC(=O)NC2(O)C(F)(F)F)cc1 (centres undefined) | 0 | 0 | -2 | -1 | -3 | 7 | x | x
Nn1c(Cc2ccccc2F)nnc1SCn1nnc2ccccc2c1=O | -2 | 4 | 3 | -1 | 11* | -1 | -6 | -1
O=C(O)CCC1COc2ccccc2O1 (centres undefined) | -1 | 4 | 10 | 1 | 11* | 3 | 1 | -3
COc1ccccc1NC(=O)CN1CCN(CC(=O)Nc2ccc(Cl)c(C(F)(F)F)c2)CC1 | 0 | 2 | 5 | -6 | 1 | 8 | x | x
CCCCOc1cccc(C(=O)Nc2ccc(N3CCN(CC)CC3)cc2)c1 | -3 | 2 | 11* | 0 | 3 | 2 | -1 | 6
COc1cc(C(=O)Nc2cccc(-c3nc4ccccc4o3)c2C)cc(OC)c1OC | -1 | 9 | 4 | -5 | 14* | 0 | -6 | 0
O=C(CCC1CCCN(C(=O)c2cncs2)C1)NCc1ccc(F)c(F)c1 (centres undefined) | 2 | 7 | 5 | 2 | 10* | 4 | -7 | -5
Cc1ccc[n+](-c2[nH]c(=O)sc2/C=N/NC(=O)c2ccccc2[O-])c1 | -2 | 8 | 1 | -1 | 14* | 15 | 3 | -1
CCOC(=O)[C@@]12CCCC=C1N(CCc1ccc(Cl)cc1)C(=O)[C@H]2CC(=O)N1CCCC1 | 3 | 1 | -2 | 0 | -2 | -8 | x | x
O=C(NC1CCC1)c1ccc(C#Cc2cccc(F)c2)cn1 | -4 | -2 | -3 | 0 | 1 | -15 | x | x
CCOC(=O)c1c(C)nc(C)c(C(=O)OCC)c1-c1ccc(Br)cc1 | -6 | 6 | 6 | -7 | 12* | 11 | -5 | -2
O=C(NCCc1ccccc1)C(=O)NN=C1CCCC1 | 6 | -6 | 3 | 1 | 9.7* | -13 | -3 | -2
